TRPC4 block: blocks the mouse TRPC4 cation channel; Q9QUQ5; HEK293 TRPC4beta/mu-opioid, DAMGO-evoked Fluo4 calcium flux; stronger effect = lower value; B-score at 10 µM; actives 0.39% (n = 300,000); AID 2247;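 active = B-score over 3 SD under the library average, no early fluorescence shift, positive overall ratio signal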
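material = TRPC4beta/mu-opioid receptor HEK293 cell line | probe or stimulus = sequential submaximal and maximal DAMGO stimulation | compound dosing = one concentration per compound | measured by = Fluo4 Ca2+ flux fluorescence | evaluation = integrated fluorescence ratio relative to baseline, converted to per-well B score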
TRPC6 act: activates the mouse TRPC6 cation channel; HEK293-TRPC6 membrane potential dye fluorescence; stronger effect = higher value; B-score at 10 µM; actives 0.13% (n = 310,000); AID 2550;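 active = B-score of the integrated fluorescence ratio above library mean plus 3 SD, and starting fluorescence ratio within library mean plus 5 SD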;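 note: higher score means more depolarization so channel activation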
TRPC4 agonist: TRPC4 (mouse) channel activation | Q9QUQ5 | HEK293 TRPC4beta/mu-opioid, Fluo4 calcium fluorescence; stronger effect = higher value | B-score at 10 µM | actives 0.49% (n = 310,000);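 active = B-score above 5 SD of library B-scores, and initial fluorescence ratio not above library mean plus 5 SD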;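 note: positive B-score marks a calcium rise read as TRPC4 activation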
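Technique: kinetic Fluo4 calcium fluorescence; Test system: TRPC4beta and mu-opioid receptor HEK293 stable cells; Measure: B-scored integrated calcium fluorescence ratio; Benchmarks: low control buffer alone, high control maximal DAMGO; Schedule: 45 min room-temperature Fluo4 loading, 110 s read.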
TRPC6 inhibitor: mouse TRPC6 channel inhibition; Q61143; HEK293-TRPC6, membrane potential dye, ACh-evoked depolarization; stronger effect = lower value; B-score at 10 µM; actives 1.1% (n = 310,000); AID 2553;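 active = B-score under library mean minus 3 SD, initial fluorescence not abnormally high, positive integrated signal ratio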;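 note: B-score derived from integrated fluorescence ratio over the kinetic read; more negative B-score means stronger inhibition of depolarization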
Kir21 inh: blocks the mouse Kir2.1 inward-rectifier potassium channel; HEK293-Kir2.1, FluxOR thallium flux fluorescence; stronger effect = lower value; B-score at 10 µM; actives 0.85% (n = 310,000);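 active = fluorescence ratio B-score at or below minus 3 SD of library scores, with starting-brightness B-score within 2 SD, cut at about -4.2 in these data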;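 note: channel flux triggered by added potassium and thallium sulfate stimulus; B-score of peak minus minimum fluorescence over baseline after thallium stimulus; more negative B-score means stronger Kir2.1 block with less thallium influx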
TRPC4 PAM: allosteric potentiators of mouse TRPC4 channel; HEK293 TRPC4beta/mu-opioid, DAMGO EC20, Fluo-4 Ca2+ flux; stronger effect = higher value; B-score at 10 µM; actives 0.42% (n = 310,000);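 active = B-score of calcium response area above 5 SD of library B-scores, with initial fluorescence ratio within 5 SD of library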
TRPC4 spec 2: second check of whether TRPC6 inhibitors also affect mouse TRPC4; shares compounds with TRPC6 inhibitor; HEK293 TRPC4/MOR, membrane potential dye fluorescence; channel activated by saturating DAMGO dose; inhibition, % at 10 µM; actives 42% (n = 920); AID 2776;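 active = compounds whose fluorescence signal differed from control wells by over 3 SD, either direction, in both duplicate plates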
TRPC4 spec: selectivity of TRPC6 inhibitors: effect on mouse TRPC4; shares compounds with TRPC6 inhibitor; HEK293 TRPC4/mu-opioid, membrane potential fluorescence; activity change, negative = inhibition, % at 10 µM; actives 61% (n = 920); AID 2777;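 active = rise or fall in signal beyond 3 SD of buffer-only wells in both replicate plates, either sign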;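 note: integrated kinetic ratio of fluorescence range over baseline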
HEK293 MPD ctr 2-1: parental HEK293 nonspecific activity of TRPC6 inhibitors, second screen; signal change vs control, % at 10 µM; parental HEK293 membrane potential dye fluorescence; maximal acetylcholine challenge after compound addition; actives 31% (n = 920); shares compounds with TRPC6 inhibitor; AID 2779;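 active = membrane potential signal moving either way by over 3 SD of the maximum-effect control, in both duplicate plates, meaning non-specific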
HEK293 MPD ctr-1: checks TRPC6 inhibitor effects in parental HEK293 cells | shares compounds with TRPC6 inhibitor | actives 60% (n = 920) | membrane potential signal change, % at 10 µM | AID 2780 | parental HEK293 membrane potential dye fluorescence;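 active = membrane potential signal shifting up or down by more than 3 SD of buffer-only wells, on both duplicate plates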
HEK293 MPD ctr-2: checks TRPC6 modulator effects in parental HEK293 cells; AID 488924; membrane potential signal change, % at 10 µM; membrane potential dye fluorescence; shares compounds with TRPC6 inhibitor; actives 51% (n = 2,400);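 active = membrane potential signal moves up or down beyond 5 SD from buffer-only wells, on both duplicate plates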
HEK293 MPD ctr 2-2: parental HEK293 nonspecific activity of TRPC6 modulators, second screen | shares compounds with TRPC6 inhibitor | actives 14% (n = 2,400) | membrane potential dye fluorescence; after compound, maximal acetylcholine stimulation | inhibition, % at 10 µM;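 active = membrane potential signal drops by more than 5 SD from the mean control signal, in both duplicate plates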
TRPC4 ctr mod: selectivity of TRPC6 modulators against mouse TRPC4 | shares compounds with TRPC6 inhibitor | HEK293 TRPC4/mu-opioid, membrane potential fluorescence | percent change from control (negative = decrease, positive = increase), % at 10 µM | actives 69% (n = 2,400) | AID 488927;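 active = membrane potential signal moved up or down beyond 5 SD of buffer control wells, in both duplicate plates, actives on both sides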
TRPC4/MOR inh 2: second check of whether TRPC6 modulators also affect mouse TRPC4; shares compounds with TRPC6 inhibitor; inhibition, % at 10 µM; actives 55% (n = 2,400); HEK293 TRPC4/mu-opioid, membrane potential dye fluorescence; stimulated with maximal-effect DAMGO;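 active = drop in membrane potential signal beyond 5 SD of the control wells in both duplicate plates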;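 note: TRPC4 counter screen for TRPC6 hits run under conditions tuned for TRPC6 not TRPC4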
TRPC6 block conf: mouse TRPC6 inhibitor confirmation. shares compounds with TRPC6 inhibitor. HEK293-TRPC6, membrane potential dye, ACh-evoked depolarization. inhibition, % at 10 µM. actives 43% (n = 3,300);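 active = fluorescence ratio falls more than 5 SD below the full-stimulation control mean, in both duplicate runs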;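 note: integrated fluorescence ratio of peak minus minimum over baseline after agonist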
TRPC6 act conf: confirmation of mouse TRPC6 activators | activation, % at 10 µM | HEK293-TRPC6 membrane potential dye fluorescence, FDSS | actives 11% (n = 2,800) | AID 488961 | shares compounds with TRPC6 inhibitor;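 active = ratio signal rise beyond 5 SD above unstimulated control wells' mean, seen in both duplicate runs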
Large screens that a line does not name were inactive (follow-up assays come after a bar, where shown). Sampled rows, rich in hits. Any-hit rate of the full collection: about 2.9%.

Cc1ccccc1NC(=O)CNc1ccc(Cl)c(C(F)(F)F)c1	none
O=C(NNC(=S)Nc1ccccc1)c1cccs1	none
c1ccc2cc(CNCc3cccc4ccccc34)ccc2c1	none
CN(Cc1ccccc1)C(=O)CCC1CCN(S(=O)(=O)N(C)C)CC1	none
COc1ccc(CNc2nc3ccccc3n2Cc2ccc(C)cc2)cc1OC	none
CCN(CC)CCCC(C)NC(=O)c1c(NC(=O)c2ccccc2)sc2c1CCCC2 (centres undefined)	TRPC6 inhibitor -6.1 | HEK293 MPD ctr-2 inactive | HEK293 MPD ctr 2-2 inactive | TRPC4 ctr mod -20% | TRPC4/MOR inh 2 81% | TRPC6 block conf 60% | TRPC6 act conf inactive
CC1CCCCN1CC(=O)Nc1ccc(N2CCCCCC2)cc1 (centres undefined)	TRPC6 inhibitor -5.4 | HEK293 MPD ctr-2 inactive | HEK293 MPD ctr 2-2 inactive | TRPC4 ctr mod -12% | TRPC4/MOR inh 2 32% | TRPC6 block conf 40% | TRPC6 act conf inactive
COc1ccc(OC)c2c(C)cc(NCCN3CCOCC3)nc12	TRPC6 inhibitor -8.9 | HEK293 MPD ctr-2 -276% | HEK293 MPD ctr 2-2 70% | TRPC4 ctr mod -36% | TRPC4/MOR inh 2 68% | TRPC6 block conf 72% | TRPC6 act conf inactive
CCCn1c(=N)c(C(=O)NC2CCCC2)cc2c(=O)n3cccc(C)c3nc21	TRPC6 inhibitor -6.8 | TRPC4 spec 2 62% | TRPC4 spec -14% | HEK293 MPD ctr 2-1 -32% | HEK293 MPD ctr-1 -170% | TRPC6 block conf 78% | TRPC6 act conf inactive
COc1cccc(C2CC(C(F)(F)F)n3ncc(C(=O)NCC4CCCO4)c3N2)c1 (centres undefined)	TRPC6 inhibitor -5.64 | HEK293 MPD ctr-2 inactive | HEK293 MPD ctr 2-2 inactive | TRPC4 ctr mod inactive | TRPC4/MOR inh 2 inactive | TRPC6 block conf inactive | TRPC6 act conf inactive
CN(C)CCCNc1nc(-c2ccccc2)nc2ccccc12	TRPC6 inhibitor -7.7 | TRPC4 spec 2 40% | TRPC4 spec -27% | HEK293 MPD ctr 2-1 inactive | HEK293 MPD ctr-1 -347% | TRPC6 block conf 65% | TRPC6 act conf inactive
CCCCNCC(O)(c1ccc(Cl)cc1)c1ccc(Cl)cc1	TRPC6 inhibitor -5 | HEK293 MPD ctr-2 120% | HEK293 MPD ctr 2-2 inactive | TRPC4 ctr mod 26% | TRPC4/MOR inh 2 47% | TRPC6 block conf inactive
C/C(=N\Nc1ccc2nncn2n1)c1ccccn1	TRPC6 inhibitor -7.39 | TRPC4 spec 2 71.0% | TRPC4 spec -35.7% | HEK293 MPD ctr 2-1 inactive | HEK293 MPD ctr-1 -522.5% | TRPC6 block conf 84.3% | TRPC6 act conf inactive
O=C1CS/C(=N\N=C\c2ccccc2Cl)N1CC1CC1	none
CCN(CC)CCN1c2ccccc2Sc2ccccc21	TRPC4 block -6, TRPC6 inhibitor -6.25, Kir21 inh -4.67 | HEK293 MPD ctr-2 92.0% | HEK293 MPD ctr 2-2 inactive | TRPC4 ctr mod 49.0% | TRPC4/MOR inh 2 64.5% | TRPC6 block conf 55.0%
CC(=O)c1ccc(Nc2cc(C)nc3ccccc23)cc1	TRPC6 inhibitor -6.89 | HEK293 MPD ctr-2 102.0% | HEK293 MPD ctr 2-2 144.5% | TRPC4 ctr mod inactive | TRPC4/MOR inh 2 63.0% | TRPC6 block conf 84.5% | TRPC6 act conf inactive
OCCNCC(O)Cn1c2ccccc2c2ccccc21 (centres undefined)	none
CCN(CC)CCN1C(=O)c2ccccc2NC1c1ccc(Br)cc1 (centres undefined)	TRPC6 inhibitor -6.7 | HEK293 MPD ctr-2 inactive | HEK293 MPD ctr 2-2 inactive | TRPC4 ctr mod 18% | TRPC4/MOR inh 2 42% | TRPC6 block conf inactive
Nc1c2c(nc3ccccc13)CCC2	TRPC4 block -5, TRPC6 inhibitor -7 | HEK293 MPD ctr-2 -279% | HEK293 MPD ctr 2-2 inactive | TRPC4 ctr mod -42% | TRPC4/MOR inh 2 70% | TRPC6 block conf inactive | TRPC6 act conf inactive
COC(=O)c1[nH]c2ccccc2c1NC(=O)CN1CCN(Cc2ccc3c(c2)OCO3)CC1	TRPC6 inhibitor -5.62 | HEK293 MPD ctr-2 inactive | HEK293 MPD ctr 2-2 inactive | TRPC4 ctr mod inactive | TRPC4/MOR inh 2 66.0% | TRPC6 block conf 57.0% | TRPC6 act conf inactive
Cc1ccc(C(C)C)c(OCCN2CCc3ccccc3C2)c1	none
COc1ccc(CNC(C)C23CC4CC(CC(C4)C2)C3)c(OC)c1OC (centres undefined)	TRPC6 inhibitor -8.1 | TRPC4 spec 2 inactive | TRPC4 spec 35% | HEK293 MPD ctr 2-1 inactive | HEK293 MPD ctr-1 19% | TRPC6 block conf 96%
CCOc1ccccc1NC(=O)c1cc(-c2cc(OC)c(OC)c(OC)c2)nc2ccccc12	none
COc1ccc(NC(=S)N(CCCN2CCOCC2)Cc2cn(C)c3ccccc23)cc1OC	none
O=c1cc(CSc2nnc(COc3cccc4ccccc34)o2)c2ccccc2[nH]1	none
CC(C(=O)NCCS(=O)(=O)c1ccc(Br)cc1)S(=O)(=O)c1ccc(Cl)cc1 (centres undefined)	none
Cc1cc(NS(=O)(=O)c2ccc(NC(=O)COc3ccc(Cl)cc3Cl)cc2)no1	none

Source: PubChem (Johns Hopkins Ion Channel Center)
